Experimental findings from ChEMBL document CHEMBL1139303, “One-pot synthesis of 5-phenylimino, 5-thieno or 5-oxo-1,2,3-dithiazoles and evaluation of their antimicrobial and antitumor activity” (2009) are described below.

Format in all cases: functional
In test [1] the test system is Candida albicans. In words: Antifungal activity against Candida albicans ATCC 10231 after 24 hrs by broth macrodilution method. The note with it: ATCC 10231, 24 h. An outline of the steps: (§1)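 Yeasts pre-grown on yeast extract peptone dextrose medium, 30 °C, 24 h. MIC and MFC by macro-dilution broth method; compounds in DMSO, max 2.13% solvent in cultures. Amphotericin B and fluconazole as references. MFC/MIC ratio computed; ≥4 taken as fungistatic. Triplicate.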

Test [2] concerns Nakaseomyces glabratus. Briefly: Antifungal activity against Candida glabrata DSM6425 after 24 hrs by broth macrodilution method. The note with it: DSM6425, 24 h. The essentials:
as §1

Test [3] relates to Candida tropicalis. In words: Ratio of MFC to MIC against Candida tropicalis DSM 1346. The essentials:
as §1

Test [4] relates to Nakaseomyces glabratus. Briefly: Ratio of MFC to MIC against Candida glabrata DSM6425. The essentials: as §1
Test [5] deals with Candida albicans. In words: Ratio of MFC to MIC against Candida albicans ATCC 10231. The essentials:
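C. albicans ATCC10231 was pre-grown on yeast extract peptone dextrose agar for 24 h at 30 °C. MIC and MFC were determined by broth macro-dilution, with compounds dissolved in DMSO at no more than 2.13% solvent in the liquid culture. Each endpoint was measured in triplicate, and the MFC was divided by the MIC to give the ratio.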

The test system of test [6] is Candida tropicalis. In words: Antifungal activity against Candida tropicalis DSM 1346 after 24 hrs by broth macrodilution method. The note with it: DSM 1346, 24 h. The essentials:
as §1

≈ marks a conversion by molar mass, not a printed value.

Turning to `C[C@@H]1[C@H](O)[C@@H](C)/C=C/C=C/C=C/C=C/C=C/C=C/C=C/[C@H](O[C@@H]2O[C@H](C)[C@@H](O)[C@H](N)[C@@H]2O)C[C@@H]2O[C@](O)(C[C@@H](O)C[C@@H](O)[C@H](O)CC[C@@H](O)C[C@@H](O)CC(=O)O[C@H]1C)C[C@H](O)[C@H]2C(=O)O` [AMPHOTERICIN B], the MFC worked out at 0.5 µg/mL (≈ 0.541 µM) in test [1], 2 µg/mL (≈ 2.16 µM) in test [2] and 2 µg/mL (≈ 2.16 µM) in test [6]. Moreover, the MIC in test [1] was determined as 0.25 µg/mL (≈ 0.271 µM); in test [2] it was 2 µg/mL (≈ 2.16 µM); in test [6], 1 µg/mL (≈ 1.08 µM). Besides, the Ratio in test [3], in test [4] and in test [5] was 2 in each case.

Usually MFC stands for the smallest concentration meeting the test's criterion for killing the fungus. Low values mean greater fungicidal potency, high ones weaker fungicidal potency. One may read the MIC as the smallest concentration in the dilution series that meets the test's criterion for growth inhibition. Lower therefore signals greater potency.
